According to ChEMBL document CHEMBL1155522, “Molecular docking studies of phlorotannins from Eisenia bicyclis with BACE1 inhibitory activity” (Bioorg Med Chem Lett, 2010):

biological target: T1, Beta-secretase 1 (Homo sapiens, UniProt P56817); experiment: Noncompetitive inhibition of human recombinant BACE1 after 60 mins by Dixon plot analysis
In short: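 Inhibitor dissolved in 10% DMSO and tested at two concentrations. A Dixon plot of reciprocal enzyme velocity (1/V) against inhibitor concentration was used to assign the inhibition type and to derive the Ki of the enzyme–inhibitor complex.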

T1 sequence (P56817 whole entry): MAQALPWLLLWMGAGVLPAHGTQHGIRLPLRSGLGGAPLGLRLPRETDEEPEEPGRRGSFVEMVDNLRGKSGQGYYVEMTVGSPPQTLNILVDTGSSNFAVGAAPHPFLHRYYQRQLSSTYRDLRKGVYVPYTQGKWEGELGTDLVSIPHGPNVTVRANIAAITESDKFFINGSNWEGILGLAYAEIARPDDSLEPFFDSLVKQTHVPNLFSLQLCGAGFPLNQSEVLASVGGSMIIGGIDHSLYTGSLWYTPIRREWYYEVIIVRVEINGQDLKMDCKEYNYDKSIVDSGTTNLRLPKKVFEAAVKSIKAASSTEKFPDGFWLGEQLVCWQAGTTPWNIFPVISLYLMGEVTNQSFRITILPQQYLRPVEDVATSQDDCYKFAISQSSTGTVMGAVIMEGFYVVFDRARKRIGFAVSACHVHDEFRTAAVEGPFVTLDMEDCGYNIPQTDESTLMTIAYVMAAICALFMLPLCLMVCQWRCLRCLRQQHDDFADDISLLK

SMILES	Ki [µM]
Oc1cc(O)cc(Oc2c(O)cc(O)c3c2Oc2c(O)cc(O)cc2O3)c1 [ECKOL]	13.9
Oc1cc(O)cc(Oc2c(O)cc(O)c3c2Oc2c(O)cc(Oc4c(O)cc(Oc5c(O)cc(O)c6c5Oc5c(O)cc(O)cc5O6)cc4O)cc2O3)c1 [DIECKOL]	1.5
Oc1cc(O)cc(Oc2c(O)cc(O)c3c2Oc2c(O)cc4oc5c(Oc6cc(O)cc(O)c6)c(O)cc(O)c5c4c2O3)c1 [PHLOROFUCOFUROECKOL A]	1.3
Oc1cc(O)cc(Oc2c(O)cc(O)c3c2Oc2c(O)cc(Oc4c(O)cc(O)cc4O)cc2O3)c1	7.2
Oc1cc(O)c2oc3cc(O)c4oc5cc(O)cc(O)c5oc4c3oc2c1 [DIOXINODEHYDROECKOL]	8
Oc1cc(O)cc(Oc2c(O)cc(O)cc2Oc2c(O)cc(O)cc2O)c1 [TRIPHLOROETHOL A]	12.1

biological target: T1, Beta-secretase 1; experiment: Inhibition of human recombinant BACE1 after 60 mins by FRET assay
In short: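 Test samples dissolved in 10% DMSO; the 50% inhibitory concentration is reported as mean ± S.E.M. of triplicate determinations.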

SMILES	Activity	IC50 [µM]
Oc1cc(O)cc(Oc2c(O)cc(O)c3c2Oc2c(O)cc(O)cc2O3)c1 [ECKOL]	Dose-dependent effect	12.2
Oc1cc(O)cc(Oc2c(O)cc(O)c3c2Oc2c(O)cc(Oc4c(O)cc(Oc5c(O)cc(O)c6c5Oc5c(O)cc(O)cc5O6)cc4O)cc2O3)c1 [DIECKOL]	Dose-dependent effect	2.21
Oc1cc(O)cc(Oc2c(O)cc(O)c3c2Oc2c(O)cc4oc5c(Oc6cc(O)cc(O)c6)c(O)cc(O)c5c4c2O3)c1 [PHLOROFUCOFUROECKOL A]	Dose-dependent effect	2.13
Oc1cc(O)cc(Oc2c(O)cc(O)c3c2Oc2c(O)cc(Oc4c(O)cc(O)cc4O)cc2O3)c1	Dose-dependent effect	8.59
Oc1cc(O)c2oc3cc(O)c4oc5cc(O)cc(O)c5oc4c3oc2c1 [DIOXINODEHYDROECKOL]	Dose-dependent effect	5.35
O=c1c(O)c(-c2ccc(O)c(O)c2)oc2cc(O)cc(O)c12	Dose-dependent effect	
Oc1cc(O)cc(Oc2c(O)cc(O)cc2Oc2c(O)cc(O)cc2O)c1 [TRIPHLOROETHOL A]	Dose-dependent effect	11.7
Oc1cc(O)cc(O)c1 [PHLOROGLUCINOL]	Dose-dependent effect	36.5
